Reference: ChEMBL document CHEMBL3272255, “Substituted alpah-methylbenzyl and tricyclic arylalkyl lactamimides as inhibitors of blood platelet aggregation” (J Med Chem, 1976)

What was measured:
[1] = Antiplatelet activity in human platelet rich plasma assessed as inhibition of ADP-induced platelet aggregation at 10 ug/ml after 20 mins by aggregometric analysis relative to control; type: functional
How it was run: (§1)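 Human blood came from fasting donors who had taken no drugs for 5 days. It was citrated 1:9 with 3.8% sodium citrate. PRP was prepared at 100g for 10 min and PPP at 1500g for 15 min, and PRP was diluted with autologous PPP to 400000 platelets/mm³. Compound or saline control was incubated 20 min at 37°, then ADP was added at 2 μg/ml final. Percent inhibition was calculated from maximal ΔT, test vs control.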

[2] = Antiplatelet activity in human platelet rich plasma assessed as inhibition of ADP-induced platelet aggregation at 30 ug/ml after 20 mins by aggregometric analysis relative to control; type: functional; how it was run: as §1
[3] = Antiplatelet activity in human platelet rich plasma assessed as inhibition of ADP-induced platelet aggregation at 100 ug/ml after 20 mins by aggregometric analysis relative to control; type: functional; how it was run: as §1
Cavia porcellus [4] = assay: Antiplatelet activity in guinea pig assessed as inhibition of 0.8 ug/ml ADP-induced platelet aggregation measured as change in light transmittance at 30 mg/kg, po for 4 days measured at 2 hrs post last dose by aggregometric analysis relative to control; type: functional
How it was run: (§2)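 Dosing was oral by stomach tube for 4 days, alongside an untreated control group. Blood was drawn by heart puncture 2 h after the final dose, then citrated PRP was isolated and adjusted for aggregometry. ADP was added in vitro at the stated concentration. The read-out was the maximum increase in light transmittance (ΔT); group means were compared, treated vs control.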

Cavia porcellus [5] = assay: Antiplatelet activity in guinea pig assessed as inhibition of 0.8 ug/ml ADP-induced platelet aggregation measured as area between aggregation curve and baseline transmittance at 30 mg/kg, po for 4 days measured at 2 hrs post last dose by aggregometric analysis relative to control; type: functional
How it was run: (§3)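 Guinea pigs were dosed by stomach tube at the stated dose daily for 4 days, with an untreated control group kept in parallel. Blood was taken by heart puncture 2 h after the last dose, and citrated PRP was isolated and adjusted. ADP was added in vitro. Total response was the area between the aggregation curve and baseline transmittance over 5 min, measured by planimeter. Percent inhibition came from group-average total response, treated vs control.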

Cavia porcellus [6] = assay: Antiplatelet activity in guinea pig assessed as inhibition of 0.8 ug/ml ADP-induced platelet aggregation measured as change in light transmittance at 100 mg/kg, po for 4 days measured at 2 hrs post last dose by aggregometric analysis relative to control; type: functional; how it was run: as §2
Cavia porcellus [7] = assay: Antiplatelet activity in guinea pig assessed as 0.45 ug/ml ADP-induced platelet aggregation measured as change in light transmittance at 100 mg/kg, po for 4 days measured at 2 hrs post last dose by aggregometric analysis
[8] = Antiplatelet activity in human platelet rich plasma assessed as platelet factor-3 release at 300 ug/ml after 20 mins relative to control
Cavia porcellus [9] = assay: Antiplatelet activity in guinea pig assessed as inhibition of 0.45 ug/ml ADP-induced platelet aggregation measured as area between aggregation curve and baseline transmittance at 100 mg/kg, po for 4 days measured at 2 hrs post last dose by aggregometric analysis relative to control; type: functional; how it was run: as §3
Cavia porcellus [10] = assay: Antiplatelet activity in guinea pig assessed as inhibition of 0.8 ug/ml ADP-induced platelet aggregation measured as area between aggregation curve and baseline transmittance at 100 mg/kg, po for 4 days measured at 2 hrs post last dose by aggregometric analysis relative to control; type: functional; how it was run: as §3
Cavia porcellus [11] = assay: Antiplatelet activity in guinea pig assessed as inhibition of 0.45 ug/ml ADP-induced platelet aggregation measured as change in light transmittance at 30 mg/kg, po for 4 days measured at 2 hrs post last dose by aggregometric analysis relative to control; type: functional; how it was run: as §2
[12] = Antiplatelet activity in human platelet rich plasma assessed as inhibition of platelet factor-3 release at 100 ug/ml after 20 mins relative to control; type: functional
How it was run: (§4)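 Test compound solution was incubated in human citrated PRP at 37° for 20 min. PF3 activity was then measured by a modified Stypven test, with plasma diluted 1:10.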

Cavia porcellus [13] = assay: Antiplatelet activity in guinea pig assessed as inhibition of 0.45 ug/ml ADP-induced platelet aggregation measured as area between aggregation curve and baseline transmittance at 30 mg/kg, po for 4 days measured at 2 hrs post last dose by aggregometric analysis relative to control; type: functional; how it was run: as §3
[14] = Antiplatelet activity in human platelet rich plasma assessed as inhibition of platelet factor-3 release at 30 ug/ml after 20 mins relative to control; type: functional; how it was run: as §4
Cavia porcellus [15] = assay: Toxicity in guinea pig assessed as mortality at 300 mg/kg, po measured after third dose; type: organism-based; set-up: dose 300 mg/kg, route oral; conditions: in vivo

Structure (SMILES) | inhibition at 10 µg/mL [1] [%] | inhibition at 30 µg/mL [2] [%] | inhibition at 100 µg/mL [3] [%] | %max [8] [%] | %max [12] [%] | further results
CC(/N=C1\CCCCCN1)c1ccc(OCCCOc2ccccc2)cc1 (stereo not drawn) | 0 | 14 | 100 |  |  | 
CC(/N=C1\CCCCCN1)c1ccc(Oc2ccccc2)cc1.Cl (stereo not drawn) | 15 | 25 | 100 | 0.26 | 0.01 | ΔT % at 30 mg/kg (Cavia porcellus [4]): 42.2%; inhibition in vivo at 30 mg/kg (Cavia porcellus [5]): 38%; ΔT % at 100 mg/kg (Cavia porcellus [6]): 49%; ΔT % at 100 mg/kg (Cavia porcellus [7]): 17.7%; inhibition in vivo at 100 mg/kg (Cavia porcellus [9]): 29%; inhibition in vivo at 100 mg/kg (Cavia porcellus [10]): 8%; ΔT % at 30 mg/kg (Cavia porcellus [11]): 24.4%; inhibition in vivo at 30 mg/kg (Cavia porcellus [13]): 53%
CC(/N=C1\CCCN1)c1ccc2oc3ccccc3c2c1 (stereo not drawn) | 10 | 42 | 100 |  |  | 
CC(/N=C1\CCCCCN1)c1ccc2c(ccc3ccccc32)c1.Cl (stereo not drawn) | 4 | 43 | 100 | 2.6 | 0.06 | 
CC(/N=C1\CCCCCN1)c1ccc2c(c1)Cc1ccccc1-2.Cl (stereo not drawn) | 0 | 43 | 100 | 1.5 | 0.06 | 
CC(/N=C1\CCCCCN1)c1ccc(C=C2c3ccccc3-c3ccccc32)cc1.Cl (stereo not drawn) | 6 | 38 | 100 | 0.42 | 0.02 | 
CCCCCCCCCCCCCc1ccc(C(C)/N=C2\CCCCCN2)cc1 (stereo not drawn) | 16 | 33 | 100 |  |  | 
CCN(CC)CCN(CC(O)c1ccccc1)c1cc(Cl)ccc1Cl (stereo not drawn) |  | 10 | 62 | 0.52 | 0.1 | 
Cc1cc2c(cc1C(C)/N=C1\CCCCCN1)C(C)(C)CCC2(C)C (stereo not drawn) |  |  | 77 |  |  | 
CC(/N=C1\CCCCCN1)c1ccc(C=C(c2ccccc2)c2ccccc2)cc1.Cl (stereo not drawn) | 0 | 21 | 100 | 2.3 | 0.23 | 
CC(/N=C1\CCCCCN1)c1cc(C(C)(C)C)cc2c1CCC2(C)C (stereo not drawn) | 0 | 22 | 100 |  |  | 
CC(/N=C1\CCCCCN1)c1ccccc1OCCc1ccccc1 (stereo not drawn) | 11 | 30 | 81 |  |  | 
CC(/N=C1\CCCCCN1)c1ccc2sc3ccccc3c2c1.Cl (stereo not drawn) | 2 | 52 | 100 | 0.18 | 0.013 | ΔT % at 30 mg/kg (Cavia porcellus [4]): 43.6%; inhibition in vivo at 30 mg/kg (Cavia porcellus [5]): 3%; ΔT % at 100 mg/kg (Cavia porcellus [6]): 53.6%; ΔT % at 100 mg/kg (Cavia porcellus [7]): 32%; inhibition in vivo at 100 mg/kg (Cavia porcellus [9]): 0%; inhibition in vivo at 100 mg/kg (Cavia porcellus [10]): 0%; ΔT % at 30 mg/kg (Cavia porcellus [11]): 20.4%; inhibition in vivo at 30 mg/kg (Cavia porcellus [13]): 0%
CC(/N=C1\CCCCCN1)c1ccc(C2CCCCC2)cc1.Cl (stereo not drawn) | 9 | 31 | 100 | 0.62 | 0.004 | 
CC(/N=C1\CCCCCN1)c1ccc(CCc2ccccc2)cc1.Cl (stereo not drawn) | 8 | 37 | 78 | 0.91 | 0.013 | %max [14]: 0%
CC(/N=C1\CCCN1C)c1ccc(CCc2ccccc2)cc1 (stereo not drawn) |  | 29 | 100 |  |  | 
CC(/N=C1/CCCCCN1)c1cccc2ccccc12.Cl (stereo not drawn) | 0 | 46 | 70 | 0.037 | 0.003 | ΔT % at 30 mg/kg (Cavia porcellus [4]): 29%; inhibition in vivo at 30 mg/kg (Cavia porcellus [5]): 0%; ΔT % at 100 mg/kg (Cavia porcellus [6]): 21.6%; ΔT % at 100 mg/kg (Cavia porcellus [7]): 7.1%; inhibition in vivo at 100 mg/kg (Cavia porcellus [9]): 0%; inhibition in vivo at 100 mg/kg (Cavia porcellus [10]): 0%; Activity (Cavia porcellus [15]): Toxic; ΔT % at 30 mg/kg (Cavia porcellus [11]): 7%; inhibition in vivo at 30 mg/kg (Cavia porcellus [13]): 33%
CC(/N=C1\CCCCCN1)c1ccc(OCCCc2ccccc2)cc1 (stereo not drawn) |  |  | 74 |  |  | 
O=C(CO)OC(CC1CCCCN1)c1ccc(C=C2c3ccccc3-c3ccccc32)cc1 (stereo not drawn) | 1 | 28 | 99 | 0.747 | 0.162 | %max [14]: 0.003%
CC(/N=C1\CCCCCN1)c1ccc(-c2ccccc2)cc1.Cl (stereo not drawn) | 0 | 44 | 100 | 0.76 | 0.04 | 
CC(/N=C1\CCCCCN1)c1ccc2oc3ccccc3c2c1 (stereo not drawn) |  |  | 67 |  |  | 
CC(/N=C1\CCCCCCCN1)c1ccc2c(c1)Cc1ccccc1-2 (stereo not drawn) | 6 | 62 | 100 |  |  | 
CCCCCCCCCCCCOc1ccc(C(C)/N=C2\CCCCCN2)cc1 (stereo not drawn) |  |  | 64 |  |  | 
CC(/N=C1\CCCN1)c1cccc(OCCCCOc2ccccc2)c1 (stereo not drawn) | 0 | 16 | 100 |  |  | 
